In ChEMBL document CHEMBL5241123, “Homopurine guanine-rich sequences in complex with N-methyl mesoporphyrin IX form parallel G-quadruplex dimers and display a unique symmetry tetrad” (Bioorg Med Chem, 2023):
Active and inactive are the calls of the source. No cut-off for these calls is given here.

Legend:
Format in all cases: nucleic-acid assay
[1] = test system: Quadruplex DNA; assay: Stabilization and preservation of G-quadruplex homo-purine guanine-rich GA1 (GAGGGAGGGAGGGAAAAGGGGA) DNA (unknown origin) parallel structure conformation at 2 equivalents in 100K buffer by circular dichroism scan analysis; settings: dose 2.0 equiv
Method in brief: (§1)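 CD scans at 20 °C of ~4 μM annealed DNA, alone or with 2 eq. NMM, in 100K buffer. Range 220-330 nm, 1 cm cuvette, 2 nm bandwidth, five scans averaged.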

[2] = test system: Quadruplex DNA; assay: Stabilization and preservation of G-quadruplex homo-purine guanine-rich GA2 (GAGGGAGGGAAAAGGGGAGGGA) DNA (unknown origin) parallel structure conformation at 2 equivalents in 100K buffer by circular dichroism scan analysis; settings: dose 2.0 equiv; method in brief: as §1
[3] = test system: Quadruplex DNA; assay: Stabilization and preservation of G-quadruplex homo-purine guanine-rich GA3 (AGGGAAAAGGGGAGGGAAAAGGGGA) DNA (unknown origin) parallel structure conformation at 2 equivalents in 100K buffer by circular dichroism scan analysis; settings: dose 2.0 equiv; method in brief: as §1
[4] = test system: Quadruplex DNA; assay: Stabilization and preservation of G-quadruplex homo-purine guanine-rich GA1 (GAGGGAGGGAGGGAAAAGGGGA) DNA (unknown origin) parallel structure conformation assessed as increased homogeneity at 2 equivalents in 100K buffer by native PAGE analysis; settings: dose 2.0 equiv
Method in brief: (§2)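 Native 15% polyacrylamide gel in 1×TBE plus 10 mM KCl. Samples of ~50 μM DNA, alone or with 2 eq. NMM, in 100K buffer. Run 150 min at 150 V at room temperature after pre-running, with a dT15-dT57 ladder. Stains-All visualization.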

[5] = test system: Quadruplex DNA; assay: Stabilization and preservation of G-quadruplex homo-purine guanine-rich GA2 (GAGGGAGGGAAAAGGGGAGGGA) DNA (unknown origin) parallel structure conformation assessed as elimination of higher order species at 2 equivalents in 100K buffer by native PAGE analysis; settings: dose 2.0 equiv; method in brief: as §2
[6] = test system: Quadruplex DNA; assay: Stabilization and preservation of G-quadruplex homo-purine guanine-rich GA3 (AGGGAAAAGGGGAGGGAAAAGGGGA) DNA (unknown origin) parallel structure conformation at 2 equivalents in 100K buffer by native PAGE analysis; settings: dose 2.0 equiv; method in brief: as §2
[7] = test system: Quadruplex DNA; assay: Stabilization and preservation of G-quadruplex homo-purine guanine-rich GA1 (GAGGGAGGGAGGGAAAAGGGGA) DNA (unknown origin) parallel structure conformation assessed as increase in melting temperature at 2 equivalents in 100K buffer by UV-Visible melting analysis; settings: dose 2.0 equiv
Method in brief: (§3)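 ~4 μM DNA with or without 2 eq. NMM in 100K buffer (10 mM LiCaco pH 7.2, 100 mM KCl), annealed then cooled slowly. UV-Vis melting 20-90 °C, 0.5 or 0.2 °C/min, signal at 295 nm corrected at 335 nm. Tm and ΔH from a two-state fit (hysteresis under 3 °C).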

[8] = test system: Quadruplex DNA; assay: Stabilization and preservation of G-quadruplex homo-purine guanine-rich GA2 (GAGGGAGGGAAAAGGGGAGGGA) DNA (unknown origin) parallel structure conformation assessed as increase in melting temperature at 2 equivalents in 100K buffer by UV-Visible melting analysis; settings: dose 2.0 equiv; method in brief: as §3
[9] = test system: Quadruplex DNA; assay: Stabilization and preservation of G-quadruplex homo-purine guanine-rich GA3 (AGGGAAAAGGGGAGGGAAAAGGGGA) DNA (unknown origin) parallel structure conformation assessed as increase in melting temperature at 2 equivalents in 100K buffer by UV-Visible melting analysis; settings: dose 2.0 equiv; method in brief: as §3
[10] = test system: Quadruplex DNA; assay: Stabilization and preservation of G-quadruplex homo-purine guanine-rich GA1 (GAGGGAGGGAGGGAAAAGGGGA) DNA (unknown origin) parallel structure conformation assessed as increase in enthalpy change associated with melting transition at 2 equivalents in 100K buffer by UV-Visible melting analysis; settings: dose 2.0 equiv; method in brief: as §3
[11] = test system: Quadruplex DNA; assay: Stabilization and preservation of G-quadruplex homo-purine guanine-rich GA2 (GAGGGAGGGAAAAGGGGAGGGA) DNA (unknown origin) parallel structure conformation assessed as increase in enthalpy change associated with melting transition at 2 equivalents in 100K buffer by UV-Visible melting analysis; settings: dose 2.0 equiv; method in brief: as §3
[12] = test system: Quadruplex DNA; assay: Stabilization and preservation of G-quadruplex homo-purine guanine-rich GA3 (AGGGAAAAGGGGAGGGAAAAGGGGA) DNA (unknown origin) parallel structure conformation assessed as increase in enthalpy change associated with melting transition at 2 equivalents in 100K buffer by UV-Visible melting analysis; settings: dose 2.0 equiv; method in brief: as §3
[13] = test system: Quadruplex DNA; assay: Binding affinity to G-quadruplex homo-purine guanine-rich GA1 (GAGGGAGGGAGGGAAAAGGGGA) DNA (unknown origin) assessed as red shift at 3.3 uM in 5K buffer by UV-Vis titration based analysis
Method in brief: (§4)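 NMM (~3-4 μM, absorbance ~0.5, 1 cm cuvette) in 5K buffer (10 mM LiCaco pH 7.2, 95 mM LiCl, 5 mM KCl), titrated with DNA annealed in 5K buffer (170-470 μM, final [DNA]/[NMM] at least five), 2 min equilibration per addition, spectra 350-480 nm at 20 °C. SVD analysis, fit with NMM concentration fixed. Ka is the average of at least three trials.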

[14] = test system: Quadruplex DNA; assay: Binding affinity to G-quadruplex homo-purine guanine-rich GA2 (GAGGGAGGGAAAAGGGGAGGGA) DNA (unknown origin) assessed as red shift at 3.3 uM in 5K buffer by circular dichroism scan analysis
[15] = test system: Quadruplex DNA; assay: Binding affinity to G-quadruplex homo-purine guanine-rich GA3 (AGGGAAAAGGGGAGGGAAAAGGGGA) DNA (unknown origin) assessed as red shift at 3.3 uM in 5K buffer by circular dichroism scan analysis
[16] = test system: Quadruplex DNA; assay: Binding affinity to G-quadruplex homo-purine guanine-rich GA1 (GAGGGAGGGAGGGAAAAGGGGA) DNA (unknown origin) assessed as hypochromicity at 3.3 uM in 5K buffer by UV-Vis titration based analysis; method in brief: as §4
[17] = test system: Quadruplex DNA; assay: Binding affinity to G-quadruplex homo-purine guanine-rich GA2 (GAGGGAGGGAAAAGGGGAGGGA) DNA (unknown origin) assessed as hypochromicity at 3.3 uM in 5K buffer by circular dichroism scan analysis
[18] = test system: Quadruplex DNA; assay: Binding affinity to G-quadruplex homo-purine guanine-rich GA3 (AGGGAAAAGGGGAGGGAAAAGGGGA) DNA (unknown origin) assessed as hypochromicity at 3.3 uM in 5K buffer by circular dichroism scan analysis
[19] = test system: Quadruplex DNA; assay: Binding affinity to G-quadruplex homo-purine guanine-rich GA1 (GAGGGAGGGAGGGAAAAGGGGA) DNA (unknown origin) at DNA:compound concentration ratio of 1:1 in 5K buffer by UV-Vis titration based analysis; method in brief: as §4
[20] = test system: Quadruplex DNA; assay: Binding affinity to G-quadruplex homo-purine guanine-rich GA2 (GAGGGAGGGAAAAGGGGAGGGA) DNA (unknown origin) at DNA:compound concentration ratio of 1:1 in 5K buffer by UV-Vis titration based analysis; method in brief: as §4
[21] = test system: Quadruplex DNA; assay: Binding affinity to G-quadruplex homo-purine guanine-rich GA3 (AGGGAAAAGGGGAGGGAAAAGGGGA) DNA (unknown origin) at DNA:compound concentration ratio of 1:1 in 5K buffer by UV-Vis titration based analysis; method in brief: as §4
[22] = test system: Quadruplex DNA; assay: Binding affinity to G-quadruplex homo-purine guanine-rich GA1 (GAGGGAGGGAGGGAAAAGGGGA) DNA (unknown origin) at DNA:compound concentration ratio of 1:2 in 5K buffer by UV-Vis titration based analysis; method in brief: as §4
[23] = test system: Quadruplex DNA; assay: Binding affinity to G-quadruplex homo-purine guanine-rich GA3 (AGGGAAAAGGGGAGGGAAAAGGGGA) DNA (unknown origin) at DNA:compound concentration ratio of 1:2 in 5K buffer by UV-Vis titration based analysis; method in brief: as §4
[24] = test system: Quadruplex DNA; assay: Binding affinity to G-quadruplex homo-purine guanine-rich GA1 (GAGGGAGGGAGGGAAAAGGGGA) DNA (unknown origin) at DNA:compound concentration ratio of 2:1 in 5K buffer by UV-Vis titration based analysis; method in brief: as §4
[25] = test system: Quadruplex DNA; assay: Binding affinity to G-quadruplex homo-purine guanine-rich GA3 (AGGGAAAAGGGGAGGGAAAAGGGGA) DNA (unknown origin) at DNA:compound concentration ratio of 2:1 in 5K buffer by UV-Vis titration based analysis; method in brief: as §4
[26] = test system: Quadruplex DNA; assay: Binding affinity to G-quadruplex homo-purine guanine-rich GA1 (GAGGGAGGGAGGGAAAAGGGGA) DNA (unknown origin) at DNA:compound concentration ratio of 1:1 in 5K buffer by fluorescence titration based analysis
Method in brief: (§5)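 Fluorescence titration at 20 °C in 5K buffer: ~1.0 μM NMM titrated with 140-270 μM annealed DNA to a final [DNA]/[NMM] of at least eight. Excitation 395-398 nm (UV-Vis isosbestic points), emission 560-720 nm. Single-component SVD, fit to 1:1, 1:2 and 2:1 models. Ka is the average of at least three trials.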

[27] = test system: Quadruplex DNA; assay: Binding affinity to G-quadruplex homo-purine guanine-rich GA2 (GAGGGAGGGAAAAGGGGAGGGA) DNA (unknown origin) at DNA:compound concentration ratio of 1:1 in 5K buffer by fluorescence titration based analysis; method in brief: as §5
[28] = test system: Quadruplex DNA; assay: Binding affinity to G-quadruplex homo-purine guanine-rich GA3 (AGGGAAAAGGGGAGGGAAAAGGGGA) DNA (unknown origin) at DNA:compound concentration ratio of 1:1 in 5K buffer by fluorescence titration based analysis; method in brief: as §5
[29] = test system: Quadruplex DNA; assay: Binding affinity to G-quadruplex homo-purine guanine-rich GA1 (GAGGGAGGGAGGGAAAAGGGGA) DNA (unknown origin) at DNA:compound concentration ratio of 1:2 in 5K buffer by fluorescence titration based analysis; method in brief: as §5
[30] = test system: Quadruplex DNA; assay: Binding affinity to G-quadruplex homo-purine guanine-rich GA2 (GAGGGAGGGAAAAGGGGAGGGA) DNA (unknown origin) at DNA:compound concentration ratio of 1:2 in 5K buffer by fluorescence titration based analysis; method in brief: as §5
[31] = test system: Quadruplex DNA; assay: Binding affinity to G-quadruplex homo-purine guanine-rich GA3 (AGGGAAAAGGGGAGGGAAAAGGGGA) DNA (unknown origin) at DNA:compound concentration ratio of 1:2 in 5K buffer by fluorescence titration based analysis; method in brief: as §5
[32] = test system: Quadruplex DNA; assay: Binding affinity to G-quadruplex homo-purine guanine-rich GA1 (GAGGGAGGGAGGGAAAAGGGGA) DNA (unknown origin) at DNA:compound concentration ratio of 2:1 in 5K buffer by fluorescence titration based analysis; method in brief: as §5
[33] = test system: Quadruplex DNA; assay: Binding affinity to G-quadruplex homo-purine guanine-rich GA2 (GAGGGAGGGAAAAGGGGAGGGA) DNA (unknown origin) at DNA:compound concentration ratio of 2:1 in 5K buffer by fluorescence titration based analysis; method in brief: as §5
[34] = test system: Quadruplex DNA; assay: Binding affinity to G-quadruplex homo-purine guanine-rich GA3 (AGGGAAAAGGGGAGGGAAAAGGGGA) DNA (unknown origin) at DNA:compound concentration ratio of 2:1 in 5K buffer by fluorescence titration based analysis; method in brief: as §5

- Activity [1]: Active
- Activity [2]: Active
- Activity [3]: Active
- Activity [4]: Active
- Activity [5]: Active
- Activity [6]: Active
- ΔTm [7]: 14.6 °C
- ΔTm [8]: 13.1 °C
- ΔTm [9]: 7 °C
- deltaH [10]: 19.4 kcal/mol
- deltaH [11]: 15.1 kcal/mol
- deltaH [12]: 3.35 kcal/mol
- Activity [13]: 21 nm
- Activity [14]: 21.3 nm
- Activity [15]: 21.4 nm
- Activity [16]: 21%
- Activity [17]: 19%
- Activity [18]: 28%
- Ka [19]: 0.19 µM⁻¹
- Ka [20]: 1.4 µM⁻¹
- Ka [21]: 0.24 µM⁻¹
- Ka [22]: 0.07 µM⁻¹
- Ka [23]: 0.1 µM⁻¹
- Ka [24]: 0.8 µM⁻¹
- Ka [25]: 0.96 µM⁻¹
- Ka [26]: 0.4 µM⁻¹
- Ka [27]: 1 µM⁻¹
- Ka [28]: 0.4 µM⁻¹
- Ka [29]: 0.18 µM⁻¹
- Ka [30]: 0.36 µM⁻¹
- Ka [31]: 0.2 µM⁻¹
- Ka [32]: 1.1 µM⁻¹
- Ka [33]: 3.7 µM⁻¹
- Ka [34]: 1.1 µM⁻¹
SMILES: CCC1=C(C)c2cc3c(C)c(CCC(=O)O)c(cc4nc(cc5[nH]c(cc1n2)c(C)c5CC)C(C)=C4CCC(=O)O)n3C
